Laboratory results from ChEMBL document CHEMBL4825712.
The source made the active and inactive calls. The calls are words filed in the database; no cut-off is given here.

Experiments:
Influenza A virus [1] = experiment: Antiviral activity against Influenza A virus A/WSN/33(H1N1) infected in human A549 cells assessed as viral replication measured after 24 hrs by immunofluorescence microscopy; assay type: functional, organism-based; settings: A/WSN/1933(H1N1); for IC50: A549, 24 h; for IC90: A549, time 24 hrs
Outline: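 A549 cells were infected with A/WSN/33 at MOI 0.01 for 24 h, then fixed in 4% formaldehyde and permeabilized with 0.1% Triton X-100. They were immunostained for NP with an Alexa-488 secondary plus DAPI and imaged on an image cytometer. Percent infection = NP-positive cells divided by total cells.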

Influenza A virus [2] = experiment: Antiviral activity against Influenza A virus A/California/07/2009 (HIN1) infected in human A549 cells assessed as reduction in infected cells up to 25 uM pretreated for 1 hr; assay type: functional, organism-based; settings: A/California/07/2009(H1N1), dose microM <=25, time 1.0 hrs
Influenza A virus [3] = experiment: Antiviral activity against Influenza A virus A/Wyoming/03/2003 (H3N2) infected in human A549 cells assessed as reduction in infected cells up to 25 uM pretreated for 1 hr; assay type: functional, organism-based; settings: dose microM <=25, time 1.0 hrs
A549 = experiment: Cytotoxicity against human A549 cells by MTT assay; assay type: cell-based
Outline: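 MTT assay run according to the manufacturer's instructions, concurrently with NP immunostaining of infected A549 cultures.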

[4] = Selectivity index, ratio of CC50 for human A549 cells to IC50 for antiviral activity against Influenza A virus A/WSN/33(H1N1) infected in human A549 cells; assay type: toxicity, cell-based; settings: read-out: Selectivity Index
Outline: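 Ratio of CC50 to IC50. IC50 came from A549 cells pretreated 2 h with compound, then infected 24 h with WSN-PB2-Nanoluc at MOI 0.02 and read by Nano-Glo luminescence. CC50 was measured by CellTiter-Glo.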

Influenza A virus [5] = experiment: Antiviral activity against Influenza A virus A/WSN/33(H1N1) infected in human A549 cells assessed as reduction in M1 mRNA level by qRT-PCR analysis; assay type: functional, organism-based; settings: A/WSN/1933(H1N1)
Outline: (§1)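 A549 cells were pretreated for 1 h with 0.5 or 1 μM compound or 0.1% DMSO. They were then infected with A/WSN/33 at MOI 2 for 8 h with compound still present. Total RNA was isolated, reverse transcribed and analysed by qPCR for viral HA, NS1, M1 and M2 mRNA. Three independent experiments; mean ± SD.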

Influenza A virus [6] = experiment: Antiviral activity against Influenza A virus A/WSN/33(H1N1) infected in human Primary bronchial epithelial cells assessed as reduction in M1 mRNA level at 1 uM by qRT-PCR analysis; assay type: functional, organism-based; settings: A/WSN/1933(H1N1), Primary bronchial epithelial cell
Influenza A virus [7] = experiment: Antiviral activity against Influenza A virus A/WSN/33(H1N1) infected in human A549 cells assessed as reduction in M2 mRNA level by qRT-PCR analysis; assay type: functional, organism-based; settings: A/WSN/1933(H1N1); outline: as §1
Influenza A virus [8] = experiment: Antiviral activity against Influenza A virus A/Vietnam/2506/2004 (H5N1) infected in human A549 cells assessed as log reduction in viral titer at 25 uM by standard plaque assay; assay type: functional, organism-based
Influenza A virus [9] = experiment: Antiviral activity against Influenza A virus A/WSN/33(H1N1) infected in human A549 cells assessed as reduction in NP level at 1 uM pretreated for 8 hrs measured by Western blot analysis; assay type: functional, organism-based; settings: A/WSN/1933(H1N1)
Outline: (§2)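 A549 cells were pretreated with 1 μM compound or 0.1% DMSO, then infected with A/WSN/33 at MOI 2 for 8 h. Lysates were analysed by western blot for viral proteins, with β-actin as loading control. Three independent experiments.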

Influenza A virus [10] = experiment: Antiviral activity against Influenza A virus wild-type A/WSN/1933 (H1N1) infected in human A549 cells assessed as log reduction in viral titer at 25 uM by standard plaque assay; assay type: functional, organism-based
Outline: (§3)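 A549 cells were infected in the absence or presence of 25 μM compound. For A/WSN/1933 the MOI was 0.01 and infection ran 24 h. For A/Panama/1999 the MOI was 0.1 and infection ran 48 h. Viral titers were determined by standard plaque assay.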

Influenza A virus [11] = experiment: Antiviral activity against Influenza A virus A/WSN/33(H1N1) infected in human A549 cells assessed as reduction in NP protein level at 1 uM treated 1 hr after viral infection by Western blot analysis; assay type: functional, organism-based; settings: A/WSN/1933(H1N1)
Outline: (§4)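 A549 cells received 1 μM compound 1 h before infection, or 1 h or 2 h after infection. Infection was with WSN at MOI 2 for 8 h. Lysates were analysed by western blot for viral proteins.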

Influenza A virus [12] = experiment: Antiviral activity against Influenza A virus A/WSN/33(H1N1) infected in human A549 cells assessed as reduction in HA mRNA level by smRNA FISH followed by fluorescence microscopy; assay type: functional, organism-based; settings: A/WSN/1933(H1N1)
Outline: (§5)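 A549 cells on gelatin-coated coverslips were infected with WSN at MOI 2 for 8 h. Cells were fixed in 4% PFA, held in 70% ethanol for 12 h at 4 °C, and hybridized with M, HA or NS smRNA-FISH probes at 37 °C for 4 h. After a formamide/SSC wash, nuclei were stained with Hoechst and imaged by fluorescence microscopy.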

Influenza A virus [13] = experiment: Antiviral activity against Influenza A virus A/WSN/33(H1N1) infected in human A549 cells assessed as reduction in NS mRNA level by smRNA FISH followed by fluorescence microscopy; assay type: functional, organism-based; settings: A/WSN/1933(H1N1); outline: as §5
Influenza A virus [14] = experiment: Antiviral activity against Influenza A virus A/WSN/33(H1N1) infected in human A549 cells assessed as reduction in HA level at 1 uM pretreated for 8 hrs measured by Western blot analysis; assay type: functional, organism-based; settings: A/WSN/1933(H1N1); outline: as §2
Influenza A virus [15] = experiment: Antiviral activity against Influenza A virus A/WSN/33(H1N1)-PB2-Nanoluc virus infected in human HCT-116 cells assessed as decrease in Nano-luc at 1 uM pretreated for 1 hr followed viral infection incubated for 24 hrs by Nano-Glo luminescence assay; assay type: functional, organism-based; settings: A/WSN/1933(H1N1)
Influenza A virus [16] = experiment: Antiviral activity against Influenza A virus A/WSN/33(H1N1) infected in human A549 cells assessed as reduction in M1 protein level at 1 uM treated 1 hr after viral infection by Western blot analysis; assay type: functional, organism-based; settings: A/WSN/1933(H1N1); outline: as §4
[17] = target: Hemagglutinin (Influenza A virus (A/Puerto Rico/8/1934(H1N1))) (UniProt P03452); experiment: Inhibition of Influenza A virus A/WSN/33(H1N1) hemagglutinin assessed as inhibition of HA-mediated chicken erythrocytes membrane fusion at 0.08 to 5 uM incubated for 30 mins pH 5 by hemolysis inhibition assay; settings: Influenza A virus (A/WSN/1933(H1N1)), dose 0.08-5 µM
Outline: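 Chicken erythrocyte suspension was incubated on ice with WSN, with or without compound at a range of concentrations. The mixture was acidified to pH 5 and incubated at 37 °C for 30 min. NADH released by lysis was read at 340 as the fusion measure. Data are % of DMSO control; means of triplicates ± SD.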

Influenza A virus [18] = experiment: Antiviral activity against Influenza A virus A/WSN/33(H1N1) infected in human A549 cells assessed as reduction in M1 level at 1 uM pretreated for 8 hrs measured by Western blot analysis; assay type: functional, organism-based; settings: A/WSN/1933(H1N1); outline: as §2
Influenza A virus [19] = experiment: Antiviral activity against Influenza A virus A/Panama/1999 (H3N2) infected in human A549 cells assessed as log reduction in viral titer at 25 uM by standard plaque assay; assay type: functional, organism-based; outline: as §3
Influenza A virus [20] = experiment: Antiviral activity against Influenza A virus A/WSN/33(H1N1) infected in human A549 cells assessed as reduction in M mRNA level at 1 uM pretreated 1 hr before viral infection by smRNA FISH followed by fluorescence microscopy; assay type: functional, organism-based; settings: A/WSN/1933(H1N1)
Outline: (§6)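 A549 cells received 1 μM compound either 1 h before infection or 1 h after infection. Infection was with WSN at MOI 2 for 8 h. Viral M mRNA was detected by smRNA-FISH and fluorescence microscopy.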

Influenza A virus [21] = experiment: Antiviral activity against Influenza A virus A/WSN/33(H1N1) infected in human A549 cells assessed as reduction in M mRNA level at 1 uM treated 1 hr after viral infection by smRNA FISH followed by fluorescence microscopy; assay type: functional, organism-based; settings: A/WSN/1933(H1N1); outline: as §6
Influenza A virus [22] = experiment: Antiviral activity against Influenza A virus A/WSN/33(H1N1) infected in human A549 cells assessed as reduction in NS1 mRNA level by qRT-PCR analysis; assay type: functional, organism-based; settings: A/WSN/1933(H1N1); outline: as §1
Influenza A virus [23] = experiment: Antiviral activity against Influenza A virus A/WSN/33(H1N1) infected in human A549 cells assessed as reduction in poly(A) RNA/GAPDH mRNA level at 1 uM by smRNA FISH followed by fluorescence microscopy; assay type: functional, organism-based; settings: A/WSN/1933(H1N1)
Influenza A virus [24] = experiment: Antiviral activity against Influenza A virus A/WSN/33(H1N1) infected in human A549 cells assessed as reduction in M mRNA level by smRNA FISH followed by fluorescence microscopy; assay type: functional, organism-based; settings: A/WSN/1933(H1N1); outline: as §5
Influenza A virus [25] = experiment: Antiviral activity against Influenza A virus A/WSN/33(H1N1) infected in human A549 cells assessed as reduction in HA mRNA level by qRT-PCR analysis; assay type: functional, organism-based; settings: A/WSN/1933(H1N1); outline: as §1
Influenza A virus [26] = experiment: Antiviral activity against Influenza A virus A/WSN/33(H1N1)-PB2-Nanoluc virus infected in human A549 cells assessed as decrease in Nano-luc pretreated for 2 hr followed viral infection incubated for 24 hrs by Nano-Glo luminescence assay; assay type: functional, organism-based; settings: A/WSN/1933(H1N1)
Outline: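 A549 cells were treated with a range of compound concentrations for 2 h, then infected with WSN-PB2-Nanoluc (NanoLuc fused to PB2) at MOI 0.02 for 24 h. Cells were lysed in Renilla lysis buffer and luminescence read with Nano-Glo substrate on equal lysate volumes. IC50 was derived from the dose-response.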

Chain of Hemagglutinin (Influenza A virus (A/Puerto Rico/8/1934(H1N1))) (P03452 whole entry, the tested form may be a part): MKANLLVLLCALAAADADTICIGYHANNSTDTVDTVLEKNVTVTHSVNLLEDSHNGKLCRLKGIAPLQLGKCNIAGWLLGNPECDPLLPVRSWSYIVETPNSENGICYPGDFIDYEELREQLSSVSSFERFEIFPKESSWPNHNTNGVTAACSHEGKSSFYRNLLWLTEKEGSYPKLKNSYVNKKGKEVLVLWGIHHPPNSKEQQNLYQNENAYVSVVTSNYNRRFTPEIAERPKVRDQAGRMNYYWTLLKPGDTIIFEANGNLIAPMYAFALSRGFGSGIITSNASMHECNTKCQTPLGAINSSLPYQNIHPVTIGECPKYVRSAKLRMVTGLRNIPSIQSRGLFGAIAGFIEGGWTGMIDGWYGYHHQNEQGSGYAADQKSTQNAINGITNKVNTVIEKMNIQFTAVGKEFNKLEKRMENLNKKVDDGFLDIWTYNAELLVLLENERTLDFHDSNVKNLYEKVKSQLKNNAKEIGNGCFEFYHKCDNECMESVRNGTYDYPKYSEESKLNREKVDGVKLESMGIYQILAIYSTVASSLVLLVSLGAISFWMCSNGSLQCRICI

CCN(c1ccc(Cl)cc1C)S(=O)(=O)c1cc(Cl)ccc1Cl
IC50 (Influenza A virus [1]): 0.034 µM | IC90 (Influenza A virus [1]): 0.5 µM | Activity (Influenza A virus [2]): Active | Activity (Influenza A virus [3]): Active | CC10 (A549): > 5 µM | CC50 (A549): > 5 µM | selectivity ratio [4]: > 147

CCN(c1ccccc1C)S(=O)(=O)c1cc(Cl)ccc1Cl
Activity (Influenza A virus [5]): Active | IC50 (Influenza A virus [1]): 0.04 µM | IC90 (Influenza A virus [1]): 1.2 µM | Activity (Influenza A virus [6]): Active | Activity (Influenza A virus [7]): Active | Activity (Influenza A virus [8]): Active | Activity (Influenza A virus [9]): Active | Activity (Influenza A virus [10]): Active | Activity (Influenza A virus [11]): Active | Activity (Influenza A virus [12]): Active | Activity (Influenza A virus [2]): Active | Activity (Influenza A virus [3]): inactive | Activity (Influenza A virus [13]): Active | Activity (Influenza A virus [14]): Active | IC50 (Influenza A virus [15]): 16.8 µM | Activity (Influenza A virus [16]): Active | Activity [17]: Active | Activity (Influenza A virus [18]): Active | Activity (Influenza A virus [19]): Active | Activity (Influenza A virus [20]): Active | Activity (Influenza A virus [21]): Active | Activity (Influenza A virus [22]): Active | CC10 (A549): > 25 µM | CC50 (A549): > 25 µM | Activity (Influenza A virus [23]): inactive | Activity (Influenza A virus [24]): Active | Activity (Influenza A virus [25]): Active | selectivity ratio [4]: > 625

C#CCCC1(CCN(c2ccc(Cl)cc2C)S(=O)(=O)c2cc(Cl)ccc2Cl)N=N1
IC50 (Influenza A virus [26]): > 5 µM | CC10 (A549): > 25 µM

O=S(=O)(c1cc(Cl)ccc1Cl)N1CCCc2cc(Cl)ccc21
IC50 (Influenza A virus [26]): > 5 µM | CC10 (A549): > 5 µM

C#CCN(c1cccc(N=[N+]=[N-])c1)S(=O)(=O)c1cc(Cl)ccc1Cl
IC50 (Influenza A virus [26]): 136 µM | CC10 (A549): > 25 µM

CCN(c1ccc(F)cc1F)S(=O)(=O)c1cc(Cl)ccc1Cl
IC50 (Influenza A virus [1]): 0.052 µM | IC90 (Influenza A virus [1]): 0.9 µM | Activity (Influenza A virus [2]): Active | Activity (Influenza A virus [3]): inactive | CC10 (A549): > 5 µM | CC50 (A549): > 5 µM | selectivity ratio [4]: > 96

CCN(C(=O)c1cc(Cl)ccc1Cl)c1ccc(Cl)cc1C
IC50 (Influenza A virus [26]): > 5 µM | CC10 (A549): > 5 µM

C#CCCC1(CCOC(=O)Cc2ccc(N(CC)S(=O)(=O)c3cc(Cl)ccc3Cl)cc2)N=N1
IC50 (Influenza A virus [26]): > 5 µM | CC10 (A549): > 25 µM

O=S(=O)(c1cc(Cl)ccc1Cl)N1CCc2cc(Cl)ccc21
IC50 (Influenza A virus [26]): > 5 µM | CC10 (A549): > 5 µM
